Assay results from different studies.
Lines come from different studies, so protocols differ.
Read-out: cell growth or viability

Compound	cell line	technique	time	IC50
C=C(F)C(=O)N1CCN(c2nc(OC[C@@H]3CCCN3C)nc3c2CCN(c2cccc4cccc(Cl)c24)C3)C[C@@H]1CC#N	MIA PaCa-2	ATP luminescence	–	56.5 nM
Nc1ccc(/C=C/C(=O)N2CCc3c(oc4c(-c5ccc(F)cc5)cc(-c5ncc(C(=O)N6CCC(F)(F)CC6)cn5)cc34)C2)cn1	MIA PaCa-2	CCK-8	72 h	4460 nM
C[C@H](CCC(=O)O)[C@H]1CC[C@H]2[C@@H]3CC[C@@H]4C[C@H](O)CC[C@]4(C)[C@H]3CC[C@]12C	LNCaP	MTT	72 h	66000 nM
COc1cc2c3c(n(CCCNCCO)c(=O)c2cc1OC)-c1nc2c(cc1C3=O)OCO2	MOLT-4	MTS	72 h	12 nM
COc1ccc(F)cc1-c1ccc2nc(-c3ccccc3)cc(C(=O)Nc3ccccc3)c2c1	MIA PaCa-2	MTT	48 h	> 50000 nM
CN1CCC(NC(=O)c2ccc(-c3cc(-c4ccsc4)c4oc5c(c4c3)CCN(C(=O)/C=C/c3ccc(N)nc3)C5)nn2)C(F)(F)C1 (stereo not shown)	MIA PaCa-2	CCK-8	72 h	650 nM
O=C(Nc1ccccc1)c1cc(-c2ccccc2)nc2ccc(-c3ccccc3)cc12	MIA PaCa-2	MTT	48 h	> 50000 nM
COc1cc2c3c(n(CCCn4ccnc4)c(=O)c2cc1OC)-c1nc2c(cc1C3=O)OCO2	MOLT-4	MTS	72 h	43 nM
Cc1sc2c(c1C)C(c1ccc(Cl)cc1)=N[C@@H](CC(=O)NCCCCCCCCNC(=O)COc1cccc3c1C(=O)N(C1CCC(=O)NC1=O)C3=O)c1nnc(C)n1-2 (stereo partly shown)	Jurkat	ATP luminescence	72 h	39 nM
COc1cccc2c1C(=O)c1c(O)c3c(c(O)c1C2=O)C[C@@](O)(C(=O)CO)C[C@@H]3O[C@H]1C[C@H](N)[C@H](O)[C@H](C)O1	MIA PaCa-2	MTT	48 h	25300 nM
COc1cc2c3c(n(CCCN4CCOCC4)c(=O)c2cc1OC)-c1nc2c(cc1C3=O)OCO2	MOLT-4	MTS	72 h	113 nM
CN1CCC(NC(=O)c2ccc(-c3cc(C4CC4)c4oc5c(c4c3)CCN(C(=O)/C=C/c3ccc(N)nc3)C5)nn2)C(F)(F)C1 (stereo not shown)	MIA PaCa-2	CCK-8	72 h	1900 nM
CCNCCCn1c2c(c3cc(OC)c(OC)cc3c1=O)C(=O)c1cc3c(nc1-2)OCO3	KMS-27	MTS	72 h	141 nM
COc1ccc(-c2cc(C(=O)Nc3ccccc3)c3cc(-c4ccccc4)ccc3n2)cc1	MIA PaCa-2	MTT	48 h	48300 nM
C=CC(=O)N1CCN(c2nc(=O)n(-c3c(C)ccnc3C(C)C)c3nc(-c4c(O)cccc4F)c(F)cc23)[C@@H](C)C1	SW837	ATP luminescence	–	46.3 nM
CC1(C)CCC(c2ccc(Cl)cc2)=C(CN2CCN(c3ccc(C(=O)NS(=O)(=O)c4ccc(N[C@H](CCN5CCOCC5)CSc5ccccc5)c(S(=O)(=O)C(F)(F)F)c4)cc3)CC2)C1	human Platelet	MTS	24 h	6.4 nM
COc1cc2c3c(n(CCCNC(C)C)c(=O)c2cc1OC)-c1nc2c(cc1C3=O)OCO2	MOLT-4	MTS	72 h	19 nM
COc1ccc(-c2cc(C(=O)Nc3ccccc3)c3cc(-c4ccc(Cl)cc4)ccc3n2)cc1	MIA PaCa-2	MTT	48 h	> 50000 nM
COc1cc([C@@H]2c3cc4c(cc3[C@@H](O[C@@H]3O[C@@H]5CO[C@@H](C)O[C@H]5[C@H](O)[C@H]3O)[C@H]3COC(=O)[C@H]23)OCO4)cc(OC)c1O	T47D	MTT	48 h	79000 nM
